CHOP inh = inhibitors of CHOP promoter induction, primary screen, cell-based, unfolded protein response, luciferase reporter; CHO-K1 CHOP-promoter luciferase, tunicamycin-induced, 15-18 h; inhibition, % at 10 µM; hit rate 3.8% among 220,000; AID 2732, 2010;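 active = compounds that reduced the stress-induced luciferase reporter signal by more than about 70% of percent inhibition, limit read from the data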;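 also: 0% = tunicamycin plus vehicle and 100% = wells without tunicamycin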
CSC inhib = cancer stem cell viability inhibitors, primary screen, luminescence; cancer stem cell-like cells viability; inhibition, % at 7.5 µM; hit rate 1.1% among 300,000; in the data active = inhibition above about 75%; tested in HMLE shEcad cells
PREPL inh = PREPL enzyme inhibitors, primary screen, biochemical, fluorescence polarization | Prolyl endopeptidase-like (Homo sapiens), Q4J6C6 | hit rate 0.68% among 320,000 | inhibition, % at 5.96 µM | recombinant PREPL, fluorescence polarization activity-based probe; in the data active = inhibition above about 43%;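 also: 0% = enzyme with DMSO and 100% = wells lacking enzyme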
Target sequence (Q4J6C6 whole entry, looked up): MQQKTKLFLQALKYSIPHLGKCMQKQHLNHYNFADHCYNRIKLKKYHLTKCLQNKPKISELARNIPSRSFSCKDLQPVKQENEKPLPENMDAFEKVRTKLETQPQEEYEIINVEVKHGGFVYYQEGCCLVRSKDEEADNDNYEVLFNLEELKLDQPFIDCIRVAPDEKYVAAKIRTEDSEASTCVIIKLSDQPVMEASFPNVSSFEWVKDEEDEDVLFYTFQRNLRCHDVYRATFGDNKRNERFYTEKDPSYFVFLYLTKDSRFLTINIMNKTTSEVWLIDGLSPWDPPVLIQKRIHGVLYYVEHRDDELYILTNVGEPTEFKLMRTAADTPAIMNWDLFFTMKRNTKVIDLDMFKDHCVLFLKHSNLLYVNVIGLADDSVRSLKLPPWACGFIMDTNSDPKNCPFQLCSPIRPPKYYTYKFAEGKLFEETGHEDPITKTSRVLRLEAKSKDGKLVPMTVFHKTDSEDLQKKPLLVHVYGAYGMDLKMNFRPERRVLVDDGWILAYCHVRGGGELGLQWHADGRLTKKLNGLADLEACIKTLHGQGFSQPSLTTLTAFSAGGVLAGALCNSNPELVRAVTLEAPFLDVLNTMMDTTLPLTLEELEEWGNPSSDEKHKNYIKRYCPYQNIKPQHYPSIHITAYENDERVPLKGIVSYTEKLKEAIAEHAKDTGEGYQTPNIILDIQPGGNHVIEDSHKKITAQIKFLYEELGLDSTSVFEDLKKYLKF
T cruzi inh = inhibitors of intracellular T. cruzi growth, primary screen, luminescence, NIH3T3 host cells; T. cruzi beta-gal in NIH3T3, 90 h; inhibition, % (no concentration beside the values); hit rate 1.4% among 300,000;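 active = mean inhibition across valid replicates above about 55%, limit read from the data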;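 also: signal also drops with host cell toxicity which is not excluded here; 0% = plate median of DMSO wells and 100% = zero luminescence signal; higher percent means less beta-gal luminescence so fewer parasites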
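System: NIH/3T3 fibroblasts plus reporter T. cruzi. Medium: DMEM plus 2% FBS. Probe or stimulus: 5000 reporter trypomastigotes per well. Compound: single 50 nL compound addition per well in DMSO. Incubation: co-culture of at least 90 h after 3 h attachment. Detection: GalScreen β-gal luminescence, detergent lysis, 60 min. Evaluation: parasite load inhibition, %.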
Beta cell apopt = inhibitors of cytokine-induced beta cell apoptosis, primary screen, luminescence; INS-1E cytokine-induced death, ATP luminescence, 48 h; percent of positive-control rescue, neutral wells zero; protection from apoptosis, % (concentration not given with the values); hit rate 0.8% among 300,000;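 active = Every replicate reaches about 75%, or at least half do and their mean reaches it too, limit read from the data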;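 also: 0% = cytokine-treated negative control wells and 100% = positive control rescue; higher means more ATP so stronger rescue from cytokine killing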
NR3A LBD binder = binders of NR3A ligand-binding domain, primary screen, biophysical, differential scanning fluorimetry, uHTS; hit rate 2.5% among 340,000; Tm shift relative to glycine control, % at 25 µM; NR3A LBD differential scanning fluorimetry, Tm shift; 0% = protein alone, 100% = glycine-bound protein; Glutamate receptor ionotropic, NMDA 3A (GRIN3A) ligand-binding domain;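 active = melting temperature shift of at least 10% of the positive control shift, at one fixed dose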
Starred values were filed as active, the others as inactive; nt = not tested or not shown. Most compounds without a hit are left out; they make up all but 6.7% or so of the library.

SMILES	CHOP inh	CSC inhib	PREPL inh	T cruzi inh	Beta cell apopt	NR3A LBD binder
COc1cccc(CNCCc2cccc(F)c2)c1OC	nt	-9	-6	59*	-3	0
CCC(C)N1C(=O)/C(=C\c2ccc(N3CCCCCC3)cc2)C(=O)NC1=S (stereo not given)	71*	-2	-5	-5	-4	4
Cc1cc(OC(=O)c2ccco2)c2c3c(c(=O)oc2c1)CCCC3	76*	10	18	-10	nt	-2
CC(=O)O[C@H]1C[C@@H]2OC3C=C(C)CCC3(C)[C@@]1(C)[C@@]21CO1 (stereo not given in full)	nt	nt	nt	nt	nt	0
O=C1NC(=O)N(Cc2ccc(F)cc2)C(=O)/C1=C\c1ccoc1	-52	1	-6	-15	-12	2
Cc1sc(-n2c(C)cc(C=C3C(=O)NC(=O)NC3=O)c2C)c(C#N)c1C	80*	-8	1	1	-6	2
CC1c2ccccc2-n2nncc2CN1C (stereo not given)	nt	nt	nt	nt	nt	2
CC1([N+](=O)[O-])COP(=O)(NC2CCCC2)OC1 (stereo not given)	nt	nt	nt	nt	nt	1
Cc1cc(/C=C2\C(=O)NC(=O)N(c3ccc(Cl)cc3)C2=O)c(C)n1-c1sc2c(c1C#N)CCCC2	-22	nt	10	-1	-5	2
COc1ccc(NC2Oc3cc4c(cc3C(c3cc(OC)c(OC)c(OC)c3)C2C)OCO4)cc1 (stereo not given)	nt	nt	nt	nt	nt	-4
CCOP(=O)(OCC)C(NC(=O)CC(C)C)C(Cl)(Cl)Cl (stereo not given)	71*	3	15	5	-8	0
CCN(CCCl)c1cc(CN(C)C)cc(NC(=O)c2ccc(C(=O)Nc3cc(CN(C)C)cc(N(CC)CCCl)c3)cc2)c1	nt	nt	nt	nt	nt	-2
CCCC1COC(Cn2cncn2)(c2ccc(Cl)cc2Cl)O1 (stereo not given)	18	-1	-35	65*	nt	0
CN1C(=O)N(C)C(=O)C(NS(=O)(=O)c2ccc(N)cc2)(c2ccccc2)C1=O	nt	nt	nt	nt	nt	-5
CC(C#N)CCC#N (stereo not given)	nt	-14	2	nt	-2	-1
N=Cc1c(O)n(-c2ccc(C34CC5CC(CC(C5)C3)C4)cc2)c(=O)[nH]c1=O	81*	26	-11	-9	-4	-9
CC(=O)O[C@H]1C(=O)[C@@]2(C)C([C@H](OC(=O)c3ccccc3)[C@]3(O)C[C@H](OC(=O)[C@H](O)[C@@H](NC(=O)Cc4ccccc4)c4ccccc4)C(C)=C1C3(C)C)[C@]1(OC(C)=O)CO[C@@H]1C[C@@H]2O (stereo not given in full)	nt	-6	25	41	5	-4
COc1ccccc1CN1CCCC(C(=O)c2ccccc2OC)C1 (stereo not given)	nt	-3	3	18	4	-3
Oc1c(Br)c(Br)c(Br)c(Br)c1Br	nt	101*	6	nt	-1	32*
O=C(COc1ccc2ccccc2c1)N1CCN(Cc2c[nH]c3ccccc23)CC1	-149	11	2	-4	102*	-4
CCN(CC)c1ccc(CN(C)CCc2ccc(OC)c(OC)c2)cc1	35	4	10	61*	-4	0
COc1cccc(CNCCc2ccc3c(c2)OCO3)c1OC	nt	-11	-41	31	nt	-2
O=C(c1cc(C(=O)NCc2ccc(Cl)cc2)c(=O)n(Cc2ccc(Cl)cc2)c1)c1cc(F)ccc1O	37	41	-5	46	30	18*
CC(C)OC(=O)Cc1ccccc1	nt	-11	1	nt	-1	0
CC[C@@H](C(N)=O)N1CCCC1=O	-3	-2	-1	-16	nt	nt
SMILES	CHOP inh	CSC inhib	PREPL inh	T cruzi inh	Beta cell apopt	NR3A LBD binder
C[C@]12CCC3C(CC[C@H]4C[C@@H](O)CC[C@]34C)C1CC[C@@H]2OC(=O)[C@H](N)CCCCN (stereo not given in full)	nt	10	9	nt	9	-2
CNC(=O)Oc1ccc(-c2cn3cc(C)ccc3n2)cc1	50	10	9	-29	20	24*
CC(=O)[C@H]1CC[C@H]2[C@@H]3CC[C@H]4C[C@H](O)CC[C@]4(C)[C@H]3C(=O)C[C@]12C	15	-12	-10	10	-4	0
CCCC/C(C)=C/[C@@H](NP(=O)(c1ccccc1)c1ccccc1)c1ccccc1	10	114*	-5	40	4	3
NCC(CP(=O)(O)O)c1ccc(Cl)cc1 (stereo not given)	-6	nt	nt	nt	nt	nt
NC(N)=N/N=C/c1ccc(N2CCOCC2)cc1	6	4	4	28	-1	0
CC(C)c1ccc(N=Cc2c(O)n(C3CC3)c(=S)[nH]c2=O)cc1	84*	-6	-3	-37	10	-2
CCOC(=O)C(O)(c1ccc(N(CC)S(=O)(=O)c2ccc(C)cc2)cc1)C(F)(F)F (stereo not given)	64	-17	6	17	-9	-11
Cn1c(O)c(Cc2cccc(Cl)c2Cl)c(=O)n(C)c1=O	nt	-16	9	-6	-4	3
Clc1ccc(CO/N=C(\Cn2ccnc2)c2ccc(Cl)cc2Cl)c(Cl)c1	nt	103*	-14	68*	88*	nt
COc1ccc(N/N=C/c2c(O)n(-c3cccc(C)c3)c(=O)[nH]c2=O)cc1	2	95*	2	-5	-10	2
CCCCCn1c(=O)c(C(=O)Nc2cc(C)ccn2)c(O)c2ccccc21	nt	30	2	0	-3	3
CCN1CCN(C(=O)COc2ccc(S(=O)(=O)NC(C)C)cc2)CC1	3	-6	8	-3	-3	2
COc1ccc(CN2C(=O)NC(=O)/C(=C/c3ccc([N+](=O)[O-])o3)C2=O)cc1	2	nt	nt	nt	nt	nt
CCOc1cc(CNCCc2c[nH]c3ccccc23)cc(Cl)c1OC	89*	47	-85	5	11	-1
Cc1cccc(N2C(=O)NC(=O)/C(=C\c3cccn3-c3ccc(Cl)cc3)C2=O)c1	35	4	-15	-8	12	1
CCN(C=C1CC2C3CC=C4CC(O)CCC4(C)C3CCC2(C)C1=O)CC (stereo not given)	nt	nt	nt	nt	nt	-1
O=c1c2ccccc2nc(N2CCCC2)n1-c1ccccc1	-10	66	2	-26	-1	2
CCCCCn1c(=O)c(C(=O)Nc2cnccn2)c(O)c2ccccc21	104*	0	-6	-18	73	-6
CCc1ccc(N2C(=O)NC(=O)/C(=C\c3cccn3CCOc3ccc(C(C)C)cc3)C2=O)cc1	87*	20	-10	11	14	8
CC/C(=N\N1CCCCCC1)c1c(O)n(-c2ccc(C)cc2)c(=O)[nH]c1=O	24	-10	5	4	-2	21*

Source: PubChem BioAssay (several laboratories)
